The full list was thinned out, with hits kept by preference.
Biofilm kill mix = mixtures killing C. albicans biofilm; inhibition, % at 7.6 µM; 0.02% of 120,000 active; C. albicans biofilm persisters + clotrimazole, fluorescence viability; primary screen in compound mixtures of four per well; AID 1242;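 active means inhibition above 30.3% in the primary screen of four-compound pools, then above 30% when the compound was retested; inconclusive means passed the primary limit but could not be retested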;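 further: compounds exposed to preformed 24 h biofilms for 48 h; 0% = untreated biofilm control and 100% = clotrimazole plus chlorhexidine kill blank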
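System: C. albicans CAF4-2 wild-type biofilms; Medium: RPMI/MOPS medium, pH 7.0; Reagent: Clotrimazole, 50 µg/mL; Times: biofilm formation 24 h, compound exposure 48 h, 37 °C; Detection: 2-h Alamar Blue fluorescence, 535/590 nm excitation/emission; Evaluation: percent inhibition of biofilm viability.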
Pf gamet viab = inhibitors of late stage P. falciparum gametocyte viability | 0.065% of 150,000 active | P. falciparum stage V gametocytes, ATP luminescence, 24 h | AID 743093 | inhibition, % at 10.9 µM;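 active means inhibition above the mean plus 3 SD of compounds within the control limits, set per campaign, cut at about 38% in these data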;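 further: 0% = DMSO wells and 100% = medium only without gametocytes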
ROMK primary = modulators of human ROMK potassium channel | P48048 | Tet-inducible ROMK, thallium flux fluorescence; actives lie on both sides | B-score at 10 µM | 2% of 130,000 active;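 active means signal ratio slope over the read window, or its plate-corrected B-score, at least 3 SD from the plate mean, either direction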;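 further: B-score of the F/F0 ratio slope over 7 to 12 s after thallium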
Target sequence (P48048 whole entry, looked up): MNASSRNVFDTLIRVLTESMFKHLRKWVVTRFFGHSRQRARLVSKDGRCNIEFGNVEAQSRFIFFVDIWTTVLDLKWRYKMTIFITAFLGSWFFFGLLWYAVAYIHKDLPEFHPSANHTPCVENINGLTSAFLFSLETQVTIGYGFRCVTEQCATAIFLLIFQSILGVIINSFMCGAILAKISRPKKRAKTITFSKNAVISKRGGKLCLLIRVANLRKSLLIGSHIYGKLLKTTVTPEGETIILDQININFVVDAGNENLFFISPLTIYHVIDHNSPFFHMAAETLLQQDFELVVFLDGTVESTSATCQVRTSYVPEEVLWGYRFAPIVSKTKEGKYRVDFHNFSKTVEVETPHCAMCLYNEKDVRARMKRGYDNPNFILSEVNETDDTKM
ROMK retest = human ROMK channel modulation, retest confirmation | shares compounds with ROMK primary | ROMK thallium flux, fluorescence ratio; stronger effect = lower value | normalized thallium flux (F/F0 slope) at 10 µM | 54% of 3,000 active;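 active means Flux at 10 µM at least 3 SD below or above vehicle control mean in one or both replicates; inconclusive means no clear call, values can overlap the other calls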
Active calls of the source: *.

`CCn1c(=O)c2c3c(sc2n2c(=S)[nH]nc12)CCC3` gave ROMK primary 2.3* and ROMK retest 0.079.
Screening CC(=O)c1sc(NC(=O)c2cc(=O)c3ccccc3o2)nc1C returned Biofilm kill mix 8, Pf gamet viab -12, ROMK primary 2.9* and ROMK retest 0.077.
Screening CCOc1ccccc1-n1nnnc1SCC(=O)O returned Biofilm kill mix 19 and Pf gamet viab -7.
Cc1ccc(Cn2nnc3c(=O)n(CC(=O)NCc4ccccc4)cnc32)cc1 was read as Biofilm kill mix 13, Pf gamet viab 20, ROMK primary 2.3* and ROMK retest 0.089.
For CCN1CCS/C1=C\C=C\C1=[N+](CC)CCS1 the results were Biofilm kill mix 10, Pf gamet viab 32 and ROMK retest inconclusive.
OC(CNCc1ccco1)Cn1c2ccccc2c2ccccc21 (stereo not drawn) was read as Pf gamet viab -1 and ROMK primary -2.2.
For FC(F)(F)c1ccc(C2[C@H]3CN(Cc4cccnc4)[C@H](c4ccccc4)C34CC2(c2ccccc2)C4)cc1 (stereo partly drawn) the results were Biofilm kill mix 3 and Pf gamet viab 8.
For CC(C)=CCC/C(C)=C/CC/C(C)=N/O the results were Pf gamet viab 11.
O=C(NC(=S)N(CC1CCC1)CC1CCCO1)c1cccc([N+](=O)[O-])c1 (stereo not drawn) was read as Biofilm kill mix 28 and Pf gamet viab 11.
O=C(O)c1cccc(Cn2c(Cl)c(/C=N/NC(=O)c3cc4ccccc4cc3O)sc2=O)c1 was read as Biofilm kill mix 19, Pf gamet viab 4 and ROMK primary 0.3.
For CCOCCCn1c(SCC(=O)Nc2ccc(OC)cc2)nc2ccccc2c1=O the results were Pf gamet viab -2.
For N/C(=N/O)c1ccccc1N1CCC(Cc2ccccc2)CC1 the results were Biofilm kill mix -9, ROMK primary -4.5* and ROMK retest 0.074.
`Cn1c(/C(C#N)=C/c2cccc(O)c2)nc2ccccc21` gave Biofilm kill mix -1, Pf gamet viab 14, ROMK primary -5* and ROMK retest 0.049*.
NC(=O)c1cc([N+](=O)[O-])ccc1NCc1cnccn1 was read as Pf gamet viab -11.
`CN(Cc1ccccc1)C(=O)CC(c1ccccc1)c1cc(Cl)ccc1O` (stereo not drawn) gave Pf gamet viab 6 and ROMK primary 0.055.
COc1ccccc1C1SCCN1S(=O)(=O)c1cccc(C(F)(F)F)c1 (stereo not drawn) was read as ROMK primary -4.3* and ROMK retest 0.066*.
`CCCn1c(Nc2ccccc2C)nc2ccccc21` gave Biofilm kill mix 11.
Cn1c(=O)c2c(nc(CN3CCN(c4ccccc4)CC3)n2CCCc2ccccc2)n(C)c1=O was read as Pf gamet viab 0 and ROMK primary -1.5.
For Clc1ccc(-c2nnc(COc3ncnc4sccc34)o2)cc1 the results were Biofilm kill mix 17, Pf gamet viab 19 and ROMK primary -0.94.
Screening COc1ccc(OC)c(C(c2c(O)nc(SC)[nH]c2=O)c2c(O)nc(SC)[nH]c2=O)c1 returned Pf gamet viab 11.
`C=CCNc1sc(C(=O)c2ccccc2)c(N)c1C#N` gave Pf gamet viab 5.
COc1cc(S(=O)(=O)Nc2ccccc2C)ccc1Cl was read as Pf gamet viab 14 and ROMK retest 0.073.
Screening CSc1ccccc1NC(=O)CN1CCN(Cc2ccccc2)CC1 returned Biofilm kill mix 12, ROMK primary -3.1* and ROMK retest 0.072.
Screening Cc1ccc(C2C3CSCC=C3C(C#N)=C(N)C2(C#N)C#N)cc1 (stereo not drawn) returned ROMK primary -0.26.
Screening COCCn1nnnc1C(c1cccc(C(F)(F)F)c1)N1CCN(Cc2ccccc2)CC1 (stereo not drawn) returned ROMK primary -3.9* and ROMK retest 0.054*.
For Cc1ccc(-n2cccn2)c(CN2CCC(CO)(CCc3ccccc3)CC2)c1 the results were Biofilm kill mix 18, Pf gamet viab -3, ROMK primary -3.3* and ROMK retest 0.061*.
CC(N)=Nc1ccc([N+](=O)[O-])cc1 was read as Biofilm kill mix 4, Pf gamet viab 13 and ROMK primary 0.8.
CCOc1ccc2[nH]cc(S(=O)(=O)c3ccc(C)cc3)c(=O)c2c1 was read as Biofilm kill mix 14 and ROMK primary 0.51.
`COc1ccc(NC(=O)c2cc([N+](=O)[O-])ccc2O)cc1` gave Biofilm kill mix 24, Pf gamet viab 0 and ROMK primary 4.5*.
Screening CC1=NN(c2ccccc2)C(=O)/C1=C\C=C1/N(C)c2ccccc2C1(C)C returned Biofilm kill mix 9, Pf gamet viab -10 and ROMK retest 0.08.
